≈ marks a conversion by molar mass, not a printed value.

One assay deals with Bacillus subtilis. Kind of assay: Antibacterial activity against Bacillus subtilis by NCCLS broth microdilution method. Format: functional. As to conditions: Bacillus subtilis; read-out: MIC90. A general note: Dilution methods test growth across graded concentrations, often in twofold steps.
On to `CO/N=C1\C2CCCC1(C)C(c1ccccc1C)NC2c1ccccc1C` (stereo not drawn), for which the MIC90 – broadly, the lowest concentration that inhibits either 90% of growth or 90% of the strains tested, depending on the study – amounted to 32 µg/mL (≈ 88.3 µM).

Take `CO/N=C1\C2CCCC1(C)C(c1cccc(F)c1)NC2c1cccc(F)c1` (stereo not drawn): the MIC90 was 128 µg/mL (≈ 346 µM).

In the case of `CON=C1C2CC(C)CC1C(c1ccc(F)cc1)NC2c1ccc(F)cc1` (stereo not drawn), the MIC90 is 16 µg/mL (≈ 43.2 µM).

For the compound `CON=C1C2CC(C)CC1C(c1cccc(Cl)c1)NC2c1cccc(Cl)c1` (stereo not drawn), the MIC90 worked out at 64 µg/mL (≈ 159 µM).

Turning to `CO/N=C1\C2CCCC1(C)C(c1ccccc1Br)NC2c1ccccc1Br` (stereo not drawn), the MIC90 is 64 µg/mL (≈ 130 µM).

`CO/N=C1\C2CCCC1(C)C(c1ccc(Br)cc1)NC2c1ccc(Br)cc1` (stereo not drawn): the MIC90 amounted to 64 µg/mL (≈ 130 µM).

Another assay has as its system Staphylococcus aureus. Kind of assay: Antibacterial activity against Staphylococcus aureus by NCCLS broth microdilution method. Format: functional. Conditions: Staphylococcus aureus; read-out: MIC90.
As for `CO/N=C1\C2CCCC1(C)C(c1ccccc1C)NC2c1ccccc1C` (stereo not drawn), the MIC90 worked out at 32 µg/mL (≈ 88.3 µM).

Turning to `CO/N=C1\C2CCCC1(C)C(c1cccc(F)c1)NC2c1cccc(F)c1` (stereo not drawn), the MIC90 came to 16 µg/mL (≈ 43.2 µM).

Regarding `CON=C1C2CC(C)CC1C(c1ccc(F)cc1)NC2c1ccc(F)cc1` (stereo not drawn), the MIC90 was determined as 4 µg/mL (≈ 10.8 µM).

On to `CON=C1C2CC(C)CC1C(c1cccc(Cl)c1)NC2c1cccc(Cl)c1` (stereo not drawn), for which the MIC90 was found to be 32 µg/mL (≈ 79.3 µM).

For `CO/N=C1\C2CCCC1(C)C(c1ccccc1Br)NC2c1ccccc1Br` (stereo not drawn), the MIC90 came out at 64 µg/mL (≈ 130 µM).

As to `CO/N=C1\C2CCCC1(C)C(c1ccc(Br)cc1)NC2c1ccc(Br)cc1` (stereo not drawn), the MIC90 stood at 32 µg/mL (≈ 65 µM).

A further assay relates to Klebsiella pneumoniae. Kind of assay: Antibacterial activity against Klebsiella pneumoniae by NCCLS broth microdilution method. The format is functional. Conditions: Klebsiella pneumoniae; read-out: MIC90.
Take `CO/N=C1\C2CCCC1(C)C(c1ccccc1C)NC2c1ccccc1C` (stereo not drawn): the MIC90 was determined as 128 µg/mL (≈ 353 µM).

With `CO/N=C1\C2CCCC1(C)C(c1cccc(F)c1)NC2c1cccc(F)c1` (stereo not drawn), the MIC90 was 32 µg/mL (≈ 86.4 µM).

With `CON=C1C2CC(C)CC1C(c1ccc(F)cc1)NC2c1ccc(F)cc1` (stereo not drawn), the MIC90 was 8 µg/mL (≈ 21.6 µM).

`CON=C1C2CC(C)CC1C(c1cccc(Cl)c1)NC2c1cccc(Cl)c1` (stereo not drawn): the MIC90 came out at 32 µg/mL (≈ 79.3 µM).

As to `CO/N=C1\C2CCCC1(C)C(c1ccccc1Br)NC2c1ccccc1Br` (stereo not drawn), the MIC90 came to 64 µg/mL (≈ 130 µM).

As to `CO/N=C1\C2CCCC1(C)C(c1ccc(Br)cc1)NC2c1ccc(Br)cc1` (stereo not drawn), the MIC90 is 32 µg/mL (≈ 65 µM).

The test system of the next assay is Pseudomonas aeruginosa. Kind of assay: Antibacterial activity against Pseudomonas aeruginosa by NCCLS broth microdilution method. Format: functional. Conditions: Pseudomonas aeruginosa; read-out: MIC90.
Regarding `CO/N=C1\C2CCCC1(C)C(c1ccccc1C)NC2c1ccccc1C` (stereo not drawn), the MIC90 is 128 µg/mL (≈ 353 µM).

For the compound `CO/N=C1\C2CCCC1(C)C(c1cccc(F)c1)NC2c1cccc(F)c1` (stereo not drawn), the MIC90 came out at 32 µg/mL (≈ 86.4 µM).

As to `CON=C1C2CC(C)CC1C(c1ccc(F)cc1)NC2c1ccc(F)cc1` (stereo not drawn), the MIC90 was determined as 16 µg/mL (≈ 43.2 µM).

`CON=C1C2CC(C)CC1C(c1cccc(Cl)c1)NC2c1cccc(Cl)c1` (stereo not drawn): the MIC90 was determined as 128 µg/mL (≈ 317 µM).

On to `CO/N=C1\C2CCCC1(C)C(c1ccccc1Br)NC2c1ccccc1Br` (stereo not drawn), for which the MIC90 was found to be 128 µg/mL (≈ 260 µM).

Turning to `CO/N=C1\C2CCCC1(C)C(c1ccc(Br)cc1)NC2c1ccc(Br)cc1` (stereo not drawn), the MIC90 is over 128 µg/mL.

For the next assay, the system named is Candida albicans. Kind of assay: Antifungal activity against Candida albicans by NCCLS broth microdilution method. Conditions: Candida albicans; read-out: MIC90. The format is functional. The gist of the method: (§1)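 MIC90 was taken as the lowest concentration that inhibited 90% of pathogen growth after incubation, reported in μg/mL. Broth dilution followed the NCCLS reference standards: M27-A for yeasts and the proposed standard for conidium-forming filamentous fungi. Fluconazole was the reference drug.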
Regarding `CO/N=C1\C2CCCC1(C)C(c1ccccc1C)NC2c1ccccc1C` (stereo not drawn), the MIC90 came out at 64 µg/mL (≈ 177 µM).

As for `CO/N=C1\C2CCCC1(C)C(c1cccc(F)c1)NC2c1cccc(F)c1` (stereo not drawn), the MIC90 stood at 16 µg/mL (≈ 43.2 µM).

As for `CON=C1C2CC(C)CC1C(c1ccc(F)cc1)NC2c1ccc(F)cc1` (stereo not drawn), the MIC90 was 16 µg/mL (≈ 43.2 µM).

As for `CON=C1C2CC(C)CC1C(c1cccc(Cl)c1)NC2c1cccc(Cl)c1` (stereo not drawn), the MIC90 worked out at 16 µg/mL (≈ 39.7 µM).

`CO/N=C1\C2CCCC1(C)C(c1ccccc1Br)NC2c1ccccc1Br` (stereo not drawn): the MIC90 came out at 64 µg/mL (≈ 130 µM).

As to `CO/N=C1\C2CCCC1(C)C(c1ccc(Br)cc1)NC2c1ccc(Br)cc1` (stereo not drawn), the MIC90 was 64 µg/mL (≈ 130 µM).

A further assay relates to Candida parapsilosis. As to the kind of experiment: Antifungal activity against Candida parapsilosis by NCCLS broth microdilution method. Format: functional. Conditions: Lodderomyces parapsilosis; read-out: MIC90. The gist of the method:
as §1
In the case of `CO/N=C1\C2CCCC1(C)C(c1ccccc1C)NC2c1ccccc1C` (stereo not drawn), the MIC90 was determined as 128 µg/mL (≈ 353 µM).

Take `CO/N=C1\C2CCCC1(C)C(c1cccc(F)c1)NC2c1cccc(F)c1` (stereo not drawn): the MIC90 is 64 µg/mL (≈ 173 µM).

Regarding `CON=C1C2CC(C)CC1C(c1ccc(F)cc1)NC2c1ccc(F)cc1` (stereo not drawn), the MIC90 amounted to 64 µg/mL (≈ 173 µM).

With `CON=C1C2CC(C)CC1C(c1cccc(Cl)c1)NC2c1cccc(Cl)c1` (stereo not drawn), the MIC90 was 8 µg/mL (≈ 19.8 µM).

Regarding `CO/N=C1\C2CCCC1(C)C(c1ccccc1Br)NC2c1ccccc1Br` (stereo not drawn), the MIC90 worked out at 32 µg/mL (≈ 65 µM).

Regarding `CO/N=C1\C2CCCC1(C)C(c1ccc(Br)cc1)NC2c1ccc(Br)cc1` (stereo not drawn), the MIC90 was 128 µg/mL (≈ 260 µM).

The subject of the next assay is Aspergillus niger. As to the kind of experiment: Antifungal activity against Aspergillus niger by NCCLS broth microdilution method. Format: functional. As to conditions: Aspergillus niger; read-out: MIC90. An outline of the steps: as §1
As to `CO/N=C1\C2CCCC1(C)C(c1ccccc1C)NC2c1ccccc1C` (stereo not drawn), the MIC90 turned out to be 64 µg/mL (≈ 177 µM).

On to `CO/N=C1\C2CCCC1(C)C(c1cccc(F)c1)NC2c1cccc(F)c1` (stereo not drawn), for which the MIC90 is 64 µg/mL (≈ 173 µM).

Turning to `CON=C1C2CC(C)CC1C(c1ccc(F)cc1)NC2c1ccc(F)cc1` (stereo not drawn), the MIC90 amounted to 16 µg/mL (≈ 43.2 µM).

For `CON=C1C2CC(C)CC1C(c1cccc(Cl)c1)NC2c1cccc(Cl)c1` (stereo not drawn), the MIC90 came out at 32 µg/mL (≈ 79.3 µM).

As to `CO/N=C1\C2CCCC1(C)C(c1ccccc1Br)NC2c1ccccc1Br` (stereo not drawn), the MIC90 was found to be 32 µg/mL (≈ 65 µM).

In the case of `CO/N=C1\C2CCCC1(C)C(c1ccc(Br)cc1)NC2c1ccc(Br)cc1` (stereo not drawn), the MIC90 is 32 µg/mL (≈ 65 µM).

Another assay concerns Cryptococcus neoformans. As to the kind of experiment: Antifungal activity against Cryptococcus neoformans by NCCLS broth microdilution method. Conditions: Cryptococcus neoformans; read-out: MIC90. Format: functional. An outline of the steps:
as §1
Turning to `CO/N=C1\C2CCCC1(C)C(c1ccccc1C)NC2c1ccccc1C` (stereo not drawn), the MIC90 came out at 128 µg/mL (≈ 353 µM).

On to `CO/N=C1\C2CCCC1(C)C(c1cccc(F)c1)NC2c1cccc(F)c1` (stereo not drawn), for which the MIC90 stood at 128 µg/mL (≈ 346 µM).

Regarding `CON=C1C2CC(C)CC1C(c1ccc(F)cc1)NC2c1ccc(F)cc1` (stereo not drawn), the MIC90 is 8 µg/mL (≈ 21.6 µM).

In the case of `CON=C1C2CC(C)CC1C(c1cccc(Cl)c1)NC2c1cccc(Cl)c1` (stereo not drawn), the MIC90 turned out to be 32 µg/mL (≈ 79.3 µM).

Take `CO/N=C1\C2CCCC1(C)C(c1ccccc1Br)NC2c1ccccc1Br` (stereo not drawn): the MIC90 turned out to be 128 µg/mL (≈ 260 µM).

As for `CO/N=C1\C2CCCC1(C)C(c1ccc(Br)cc1)NC2c1ccc(Br)cc1` (stereo not drawn), the MIC90 came out at 64 µg/mL (≈ 130 µM).

The values are drawn from ChEMBL document CHEMBL1154956, “Stereospecific synthesis of oximes and oxime ethers of 3-azabicycles: A SAR study towards antimicrobial agents” (2010).
